Laboratory results reported in ChEMBL document CHEMBL4765248, “Design, synthesis, biological evaluation and molecular docking study of novel thieno[3,2-d]pyrimidine derivatives as potent FAK inhibitors” (Eur J Med Chem, 2020).

Experiments:
[1] = target: Rho-associated protein kinase 1 (Homo sapiens) (UniProt Q13464); test: Inhibition of GST-tagged recombinant human ROCK1 catalytic domain (1-535) expressed in baculovirus expression system at 1 uM by Selectscreen kinase assay
Method in brief: (§1)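 Single-point screen at 1 μM final against a panel of 25 kinases using a commercial profiling service; mean of three independent experiments each run in triplicate.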

MDA-MB-231 [2] = test: Antiproliferative activity against human MDA-MB-231 cells assessed as cell viability at 2.5 uM measured after 24 hrs by MTT assay (reference value: 100%); format: functional; conditions: read-out: Activity
MDA-MB-231 [3] = test: Induction of apoptosis in human MDA-MB-231 cells assessed as early apoptotic cells at 0.1 uM incubated for 48 hrs by Annexin V-FITC/PI staining based flow cytometric analysis (reference value: 1.58%); format: functional
A549 [4] = test: Antiproliferative activity against human A549 cells assessed as cell viability at 2.5 uM measured after 48 hrs by MTT assay (reference value: 100%); format: functional; conditions: read-out: Activity
[5] = target: Inhibitor of nuclear factor kappa-B kinase subunit epsilon (Homo sapiens) (UniProt Q14164); test: Inhibition of GST-tagged full length human IKK epsilon expressed in baculovirus expression system at 1 uM by Selectscreen kinase assay; method in brief: as §1
[6] = Metabolic stability in rat liver microsomes assessed as parent compound remaining at 1 uM measured after 60 mins in absence of NADPH by LC-MS/MS analysis; format: ADME, Microsome; conditions: read-out: Stabilty
Method in brief: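 Rat liver microsomes (0.5 mg/mL) were incubated at 37 °C with 1 μM compound in pH 7.4 potassium phosphate/MgCl2 buffer for 1 h, with buffer in place of the NADPH regeneration system. After acetonitrile precipitation, percent parent remaining was measured by LC-MS/MS.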

MDA-MB-231 [7] = test: Induction of apoptosis in human MDA-MB-231 cells assessed as early apoptotic cells at 0.2 uM incubated for 48 hrs by Annexin V-FITC/PI staining based flow cytometric analysis (reference value: 1.58%); format: functional
[8] = target: Tyrosine-protein kinase ZAP-70 (Homo sapiens) (UniProt P43403); test: Inhibition of His-tagged full-length recombinant human ZAP-70 expressed in baculovirus expression system at 1 uM by Selectscreen kinase assay; method in brief: as §1
[9] = target: MAP kinase-interacting serine/threonine-protein kinase 1 (Homo sapiens) (UniProt Q9BUB5); test: Inhibition of GST-tagged full length human MKNK1 expressed in insect expression system at 1 uM by Selectscreen kinase assay; method in brief: as §1
MDA-MB-231 [10] = test: Induction of apoptosis in human MDA-MB-231 cells assessed as early apoptotic cells at 0.4 uM incubated for 48 hrs by Annexin V-FITC/PI staining based flow cytometric analysis (reference value: 1.58%); format: functional
A549 [11] = test: Antiproliferative activity against human A549 cells assessed as cell viability at 0.1 uM measured after 72 hrs by MTT assay (reference value: 100%); format: functional; conditions: read-out: Activity
MDA-MB-231 [12] = test: Induction of apoptosis in human MDA-MB-231 cells incubated for 48 hrs by Annexin V-FITC/PI staining based flow cytometric analysis; format: functional, cell-based; conditions: dose 0.1-0.4 µM
[13] = target: RAC-alpha serine/threonine-protein kinase (Homo sapiens) (UniProt P31749); test: Inhibition of His-tagged human full length AKT1 expressed in baculovirus expression system at 1 uM by Selectscreen kinase assay; method in brief: as §1
[14] = target: Serine/threonine-protein kinase Chk1 (Homo sapiens) (UniProt O14757); test: Inhibition of His-tagged full length human CHK1 expressed in baculovirus expression system at 1 uM by Selectscreen kinase assay; method in brief: as §1
Focal adhesion kinase 1 = Focal adhesion kinase 1 (Homo sapiens, UniProt Q05397); test: Inhibition of GST-tagged full length human FAK expressed in baculovirus expression system at 1 uM by Selectscreen kinase assay; method in brief: as §1
[15] = target: ALK tyrosine kinase receptor (Homo sapiens) (UniProt Q9UM73); test: Inhibition of GST-tagged human ALK expressed in baculovirus expression system at 1 uM by Selectscreen kinase assay; method in brief: as §1
A549 [16] = test: Antiproliferative activity against human A549 cells assessed as cell viability at 0.1 uM measured after 24 hrs by MTT assay (reference value: 100%); format: functional; conditions: read-out: Activity
MDA-MB-231 [17] = test: Inhibition of cell migration in human MDA-MB-231 cells measured after 48 hrs by wound healing assay; format: functional, cell-based; conditions: dose 0.15-0.6 µM
Method in brief: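 MDA-MB-231 cells (2×10^6/well) were grown to confluence and the monolayer was scratched with a pipette tip. Cells were washed with PBS, kept in serum-free medium and treated with DMSO or compound at 0.15, 0.3 or 0.6 μM for 48 h. Wound closure was photographed by inverted microscope at 24 and 48 h.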

[18] = target: Dual specificity mitogen-activated protein kinase kinase 1 (Homo sapiens) (UniProt Q02750); test: Inhibition of His-tagged full length human MEK1 expressed in baculovirus expression system at 1 uM by Selectscreen kinase assay; method in brief: as §1
MDA-MB-231 [19] = test: Induction of apoptosis in human MDA-MB-231 cells assessed as necrotic cells at 0.1 uM incubated for 48 hrs by Annexin V-FITC/PI staining based flow cytometric analysis (reference value: 1.08%); format: functional
MDA-MB-231 [20] = test: Induction of apoptosis in human MDA-MB-231 cells assessed as viable cells at 0.4 uM incubated for 48 hrs by Annexin V-FITC/PI staining based flow cytometric analysis (reference value: 95.84%); format: functional; conditions: read-out: Activity
[21] = Metabolic stability in rat liver microsomes assessed as parent compound remaining at 1 uM measured after 60 mins in presence of NADPH by LC-MS/MS analysis; format: ADME, Microsome; conditions: read-out: Stabilty
Method in brief: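 Rat liver microsomes (0.5 mg/mL) were incubated at 37 °C with 1 μM compound in 100 mM potassium phosphate, pH 7.4, with 10 mM MgCl2. Reaction was started with prewarmed NADPH cofactor and sampled at 0, 5, 10, 20, 30 and 60 min. Protein was precipitated with cold acetonitrile and supernatants analysed by LC-MS/MS to give half-life, 1 h remaining and intrinsic clearance.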

A549 [22] = test: Antiproliferative activity against human A549 cells assessed as cell viability at 2.5 uM measured after 72 hrs by MTT assay (reference value: 100%); format: functional; conditions: read-out: Activity
[23] = target: Interleukin-1 receptor-associated kinase 4 (Homo sapiens) (UniProt Q9NWZ3); test: Inhibition of His-tagged full length human IRAK4 expressed in baculovirus expression system at 1 uM by Selectscreen kinase assay; method in brief: as §1
MDA-MB-231 [24] = test: Antiproliferative activity against human MDA-MB-231 cells assessed as reduction in cell viability at 0.1 to 2.5 uM by MTT assay; format: functional, cell-based; conditions: dose 0.1-2.5 µM, time 24-72 hrs, TDE = time-dependent effect
HK-2 = test: Cytotoxicity against human HK2 cells assessed as inhibition of cell proliferation measured after 72 hrs by MTT assay; format: cell-based; conditions: HK-2, 72 h
Method in brief: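 Cells were seeded at 4000–5000/well and held 24 h at 37 °C in 5% CO2. Compounds were added at the indicated final concentrations and incubated 72 h. MTT was added (5 mg/mL in PBS, stated as final) for 4 h at 37 °C. Formazan was dissolved in DMSO and absorbance read at 490 nm. The 50% growth-inhibitory concentration is the mean of three independent experiments ± SE.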

A549 [25] = test: Antiproliferative activity against human A549 cells assessed as cell viability at 0.5 uM measured after 48 hrs by MTT assay (reference value: 100%); format: functional; conditions: read-out: Activity

Chain of Tyrosine-protein kinase ZAP-70 (Homo sapiens) (P43403 whole entry): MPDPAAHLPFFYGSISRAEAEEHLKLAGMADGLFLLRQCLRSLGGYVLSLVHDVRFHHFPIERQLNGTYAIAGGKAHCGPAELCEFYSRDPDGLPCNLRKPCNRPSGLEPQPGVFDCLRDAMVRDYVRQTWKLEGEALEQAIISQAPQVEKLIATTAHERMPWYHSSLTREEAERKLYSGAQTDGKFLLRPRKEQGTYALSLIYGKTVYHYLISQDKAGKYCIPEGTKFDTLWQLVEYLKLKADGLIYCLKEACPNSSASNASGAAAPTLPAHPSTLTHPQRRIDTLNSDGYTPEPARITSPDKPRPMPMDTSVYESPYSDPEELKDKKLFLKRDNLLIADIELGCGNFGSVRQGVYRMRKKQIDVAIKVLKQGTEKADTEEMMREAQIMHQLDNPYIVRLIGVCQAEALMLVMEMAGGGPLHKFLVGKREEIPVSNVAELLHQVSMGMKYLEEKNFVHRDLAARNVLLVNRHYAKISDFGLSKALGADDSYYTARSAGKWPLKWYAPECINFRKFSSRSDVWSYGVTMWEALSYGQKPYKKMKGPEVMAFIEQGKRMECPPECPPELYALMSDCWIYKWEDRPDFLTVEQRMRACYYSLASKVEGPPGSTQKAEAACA
Chain of Rho-associated protein kinase 1 (Homo sapiens) (Q13464 2-1354 limits assumed): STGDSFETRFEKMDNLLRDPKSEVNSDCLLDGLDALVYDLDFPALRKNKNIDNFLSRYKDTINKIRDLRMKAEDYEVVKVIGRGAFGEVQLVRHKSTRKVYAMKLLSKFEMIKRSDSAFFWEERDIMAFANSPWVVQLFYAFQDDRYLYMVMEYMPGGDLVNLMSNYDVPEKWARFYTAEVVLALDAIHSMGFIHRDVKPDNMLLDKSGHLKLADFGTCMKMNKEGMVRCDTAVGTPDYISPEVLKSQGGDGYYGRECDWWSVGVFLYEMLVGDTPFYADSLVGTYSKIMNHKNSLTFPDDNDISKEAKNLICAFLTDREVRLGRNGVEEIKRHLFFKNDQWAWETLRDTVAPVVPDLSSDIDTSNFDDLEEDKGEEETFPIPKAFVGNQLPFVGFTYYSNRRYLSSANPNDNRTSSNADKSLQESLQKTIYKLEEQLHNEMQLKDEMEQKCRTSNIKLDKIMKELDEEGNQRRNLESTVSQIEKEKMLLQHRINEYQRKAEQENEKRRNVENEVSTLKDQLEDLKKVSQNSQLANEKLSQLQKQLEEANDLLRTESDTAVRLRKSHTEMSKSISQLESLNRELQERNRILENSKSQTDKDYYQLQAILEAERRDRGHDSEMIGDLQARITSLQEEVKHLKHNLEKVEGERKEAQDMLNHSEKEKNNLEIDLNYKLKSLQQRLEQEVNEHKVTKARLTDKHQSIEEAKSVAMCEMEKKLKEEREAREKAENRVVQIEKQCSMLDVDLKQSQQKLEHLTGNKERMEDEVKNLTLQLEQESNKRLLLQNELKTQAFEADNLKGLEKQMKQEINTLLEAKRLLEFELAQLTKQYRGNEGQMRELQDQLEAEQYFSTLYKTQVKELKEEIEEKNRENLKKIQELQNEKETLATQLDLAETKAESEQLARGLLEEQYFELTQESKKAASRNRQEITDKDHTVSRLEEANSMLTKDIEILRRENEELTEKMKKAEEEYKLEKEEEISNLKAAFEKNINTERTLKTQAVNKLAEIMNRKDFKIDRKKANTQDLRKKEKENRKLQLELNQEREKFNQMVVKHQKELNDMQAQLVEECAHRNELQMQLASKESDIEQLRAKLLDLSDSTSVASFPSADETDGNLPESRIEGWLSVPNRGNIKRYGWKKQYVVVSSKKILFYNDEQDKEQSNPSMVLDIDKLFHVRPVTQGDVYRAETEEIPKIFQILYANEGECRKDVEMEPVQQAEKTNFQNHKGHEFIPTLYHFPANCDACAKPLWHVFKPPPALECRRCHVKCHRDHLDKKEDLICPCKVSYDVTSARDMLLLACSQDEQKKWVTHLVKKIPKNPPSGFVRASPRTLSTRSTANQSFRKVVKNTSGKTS
Chain of MAP kinase-interacting serine/threonine-protein kinase 1 (Homo sapiens) (Q9BUB5 whole entry, looked up): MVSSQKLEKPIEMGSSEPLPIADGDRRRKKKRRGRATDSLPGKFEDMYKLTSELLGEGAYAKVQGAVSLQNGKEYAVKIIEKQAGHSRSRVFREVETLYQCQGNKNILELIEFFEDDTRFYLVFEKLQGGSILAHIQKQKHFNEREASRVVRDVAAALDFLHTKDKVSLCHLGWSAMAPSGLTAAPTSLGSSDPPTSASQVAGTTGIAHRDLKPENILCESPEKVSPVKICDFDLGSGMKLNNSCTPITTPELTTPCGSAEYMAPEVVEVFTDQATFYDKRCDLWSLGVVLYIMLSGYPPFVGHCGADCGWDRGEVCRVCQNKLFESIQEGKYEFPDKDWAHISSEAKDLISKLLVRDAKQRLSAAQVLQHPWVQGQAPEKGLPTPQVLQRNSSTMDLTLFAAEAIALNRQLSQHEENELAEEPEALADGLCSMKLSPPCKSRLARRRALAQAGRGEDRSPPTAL
Chain of ALK tyrosine kinase receptor (Homo sapiens) (Q9UM73 19-1620 limits assumed): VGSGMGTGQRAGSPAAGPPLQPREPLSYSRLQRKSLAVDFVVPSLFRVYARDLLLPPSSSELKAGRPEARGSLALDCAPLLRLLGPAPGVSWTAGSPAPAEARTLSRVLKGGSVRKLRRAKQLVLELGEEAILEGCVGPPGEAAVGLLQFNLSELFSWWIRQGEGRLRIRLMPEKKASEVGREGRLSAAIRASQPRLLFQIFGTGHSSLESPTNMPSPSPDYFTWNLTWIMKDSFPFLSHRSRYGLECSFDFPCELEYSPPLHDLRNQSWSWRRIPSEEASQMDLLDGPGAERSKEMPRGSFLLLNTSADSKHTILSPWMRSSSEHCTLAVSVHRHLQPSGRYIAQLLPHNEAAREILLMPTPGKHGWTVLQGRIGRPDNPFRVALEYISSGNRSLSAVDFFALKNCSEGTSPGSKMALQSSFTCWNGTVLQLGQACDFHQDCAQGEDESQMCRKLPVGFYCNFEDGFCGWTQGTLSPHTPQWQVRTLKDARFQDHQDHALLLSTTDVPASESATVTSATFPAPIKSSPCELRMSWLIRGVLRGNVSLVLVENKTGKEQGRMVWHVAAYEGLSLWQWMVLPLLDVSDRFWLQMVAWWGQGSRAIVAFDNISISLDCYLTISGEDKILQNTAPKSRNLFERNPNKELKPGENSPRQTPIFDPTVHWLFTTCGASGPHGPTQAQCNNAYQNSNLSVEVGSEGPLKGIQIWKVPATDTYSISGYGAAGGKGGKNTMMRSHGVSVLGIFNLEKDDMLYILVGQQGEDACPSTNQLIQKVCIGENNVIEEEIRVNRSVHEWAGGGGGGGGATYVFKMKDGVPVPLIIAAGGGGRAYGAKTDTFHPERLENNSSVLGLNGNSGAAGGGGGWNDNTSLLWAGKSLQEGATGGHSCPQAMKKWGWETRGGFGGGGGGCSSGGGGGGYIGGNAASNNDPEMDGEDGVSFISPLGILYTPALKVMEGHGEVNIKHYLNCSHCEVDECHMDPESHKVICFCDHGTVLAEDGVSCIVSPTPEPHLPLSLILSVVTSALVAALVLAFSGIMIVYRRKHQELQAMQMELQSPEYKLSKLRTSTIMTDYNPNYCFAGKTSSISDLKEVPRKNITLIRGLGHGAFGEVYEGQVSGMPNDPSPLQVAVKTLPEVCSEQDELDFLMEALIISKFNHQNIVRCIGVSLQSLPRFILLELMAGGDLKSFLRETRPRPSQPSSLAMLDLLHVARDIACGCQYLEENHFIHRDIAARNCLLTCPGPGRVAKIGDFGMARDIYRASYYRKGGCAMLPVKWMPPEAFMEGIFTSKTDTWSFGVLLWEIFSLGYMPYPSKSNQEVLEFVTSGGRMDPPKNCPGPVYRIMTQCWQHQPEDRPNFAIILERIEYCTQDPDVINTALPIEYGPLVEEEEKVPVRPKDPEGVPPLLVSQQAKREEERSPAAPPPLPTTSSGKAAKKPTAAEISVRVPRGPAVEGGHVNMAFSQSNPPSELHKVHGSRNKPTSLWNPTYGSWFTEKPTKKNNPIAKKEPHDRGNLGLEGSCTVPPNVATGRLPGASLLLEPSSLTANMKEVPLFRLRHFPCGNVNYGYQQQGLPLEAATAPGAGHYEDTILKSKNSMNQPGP
Chain of RAC-alpha serine/threonine-protein kinase (Homo sapiens) (P31749 whole entry): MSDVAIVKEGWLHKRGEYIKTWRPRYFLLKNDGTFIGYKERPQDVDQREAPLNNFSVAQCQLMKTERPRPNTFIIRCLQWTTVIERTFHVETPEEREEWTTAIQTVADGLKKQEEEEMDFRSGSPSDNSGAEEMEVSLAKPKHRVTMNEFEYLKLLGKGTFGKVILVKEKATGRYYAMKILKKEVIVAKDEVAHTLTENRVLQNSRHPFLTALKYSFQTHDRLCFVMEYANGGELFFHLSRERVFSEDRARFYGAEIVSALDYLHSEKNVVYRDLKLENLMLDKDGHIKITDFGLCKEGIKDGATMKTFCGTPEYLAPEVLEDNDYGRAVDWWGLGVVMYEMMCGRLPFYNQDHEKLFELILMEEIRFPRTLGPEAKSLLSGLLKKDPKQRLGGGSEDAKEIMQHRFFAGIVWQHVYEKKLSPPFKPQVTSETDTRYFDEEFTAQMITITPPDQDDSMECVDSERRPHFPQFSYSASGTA
Chain of Interleukin-1 receptor-associated kinase 4 (Homo sapiens) (Q9NWZ3 whole entry): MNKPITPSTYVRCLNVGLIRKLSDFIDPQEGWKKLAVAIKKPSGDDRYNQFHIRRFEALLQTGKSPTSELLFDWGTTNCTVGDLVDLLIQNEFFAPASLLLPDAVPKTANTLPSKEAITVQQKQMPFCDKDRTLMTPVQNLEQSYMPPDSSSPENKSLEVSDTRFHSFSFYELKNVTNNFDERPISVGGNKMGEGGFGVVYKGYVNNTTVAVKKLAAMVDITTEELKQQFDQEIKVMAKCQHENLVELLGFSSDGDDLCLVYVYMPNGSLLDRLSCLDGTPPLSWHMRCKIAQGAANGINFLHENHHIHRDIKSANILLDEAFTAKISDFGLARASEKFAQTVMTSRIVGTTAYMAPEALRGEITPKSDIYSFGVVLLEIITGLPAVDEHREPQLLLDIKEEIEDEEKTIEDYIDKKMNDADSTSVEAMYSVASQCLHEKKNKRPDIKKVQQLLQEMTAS

COc1ccccc1-c1csc2cnc(Nc3ccc(C(=O)NC4CCNCC4)c(F)c3)nc12
inhibition [1]: 33%
viability at 2.5 µM (MDA-MB-231 [2]): 52.2%
Activity (MDA-MB-231 [3]): 7.21%
viability at 2.5 µM (A549 [4]): 31%
inhibition [5]: 66%
remaining at 1 h, 1 µM [6]: 92.1%
Activity (MDA-MB-231 [7]): 9.78%
inhibition [8]: 6%
inhibition [9]: 13%
Activity (MDA-MB-231 [10]): 15.61%
viability at 0.1 µM (A549 [11]): 66.9%
Activity (MDA-MB-231 [12]): Dose-dependent effect
inhibition [13]: 15%
inhibition [14]: 38%
inhibition (Focal adhesion kinase 1): 100%
inhibition [15]: 95%
viability at 0.1 µM (A549 [16]): 96.4%
inhibition (MDA-MB-231 [17]): Dose-dependent effect
inhibition [18]: 27%
Activity (MDA-MB-231 [19]): 2.97%
viability at 0.4 µM (MDA-MB-231 [20]): 53.8%
remaining at 1 h, 1 µM [21]: 72.4%
viability at 2.5 µM (A549 [22]): 18.8%
inhibition [23]: 72%
Activity (MDA-MB-231 [24]): Tde
IC50 (HK-2): 3.32 µM
viability at 0.5 µM (A549 [25]): 47.4%
